Results from ChEMBL document CHEMBL1938334, “Quinoline tricyclic derivatives. Design, synthesis and evaluation of the antiviral activity of three new classes of RNA-dependent RNA polymerase inhibitors” (Bioorg Med Chem, 2011).

Columns and labels:
[1] = system: Vesicular stomatitis Indiana virus; test: Antiviral activity against clinical isolate Vesicular stomatitis Indiana virus infected in african green monkey Vero 76 cells assessed as reduction of virus-induced plaque formation after 2 days using crystal violet staining; format: functional, organism-based; settings: 48 h
[2] = system: Human immunodeficiency virus 1; test: Antiviral activity against HIV1 3B infected in human MT4 cells assessed as inhibition of virus-induced cytopathogenicity after 4 days by MTT assay; format: functional, organism-based; settings: Human immunodeficiency virus 1, 3B, MT4, 96 h
Outline: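 MT-4 cells (1×10^4 per well) were infected with HIV-1 IIIB at 100 CCID50, m.o.i. 0.01, together with serial compound dilutions. Viability was read by MTT after 4 days at 37 °C. EC50 was taken by linear regression versus untreated controls. Mean of three determinations.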

[3] = system: Coxsackievirus B5; test: Antiviral activity against Human coxsackievirus B5 Ohio-1 infected in african green monkey Vero 76 cells assessed as reduction of virus-induced plaque formation after 3 days using crystal violet staining; format: functional, organism-based; settings: Enterovirus B, Ohio-1, Vero, 72 h
[4] = system: Poliovirus 1; test: Antiviral activity against Human poliovirus 1 strain Sabin Chat infected in african green monkey Vero 76 cells assessed as virus-induced reduction of plaque formation after 2 days using crystal violet staining; format: functional, cell-based; settings: Enterovirus C, 48 h
[5] = system: Yellow fever virus; test: Antiviral activity against Yellow fever virus 17D Stamaril Pasteur J07B01 infected in hamster BHK21 cells assessed as inhibition of virus-induced cytopathogenicity after 3 to 4 days by MTT assay; format: functional, cell-based; settings: Stamaril Pasteur J07B01, BHK-21
Outline: (§1)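 Host cells were seeded in 96-well plates at 3×10^4 cells/well (MDBK) or 5×10^4 cells/well (BHK-21) and grown to confluent monolayers overnight. They were infected at m.o.i. 0.01 in maintenance MEM with 0.5% inactivated FBS. Serial compound dilutions were added after 1 h. Viability was read by MTT after 3–4 days at 37 °C. EC50 was taken by linear regression against untreated controls. Mean of three determinations.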

[6] = Antiviral activity against Bovine viral diarrhea virus 1-NADL infected in MDBK cells assessed as inhibition of virus-induced cytopathogenicity after 3 to 4 days by MTT assay; format: functional, cell-based; settings: Bovine viral diarrhea virus isolates and strains; outline: as §1
[7] = Cytotoxicity against human MT4 cells after 96 hrs by MTT assay; format: cell-based
Outline: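 Exponentially growing MT-4 cells seeded at 1×10^5 cells/mL in RPMI-1640 with 10% FBS, penicillin and streptomycin. Incubated with serial compound dilutions at 37 °C, 5% CO2 for 96 h; viability by MTT. CC50 by linear regression relative to untreated controls; mean of three independent determinations.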

[8] = Cytotoxicity against MDBK cells after 48 to 96 hrs by MTT assay; format: cell-based, Bos taurus; settings: cattle
Outline: (§2)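 MDBK seeded at 6×10^5 and BHK at 1×10^6 cells/mL in MEM-Earle's with L-glutamine, 1 mM pyruvate, kanamycin, plus 10% horse serum (MDBK) or 10% FBS (BHK). Cells were grown at 37 °C, 5% CO2 with serial compound dilutions (DMSO stocks diluted in medium). Viability by MTT after 48–96 h. CC50 was taken by linear regression versus untreated controls; three independent determinations.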

[9] = Cytotoxicity against BHK21 cells after 48 to 96 hrs by MTT assay; format: cell-based, Mesocricetus auratus, BHK-21; settings: hamster; outline: as §2
[10] = system: Human orthopneumovirus; test: Antiviral activity against Human respiratory syncytial virus A2 infected in african green monkey Vero 76 cells assessed as reduction of virus-induced plaque formation after 5 days using crystal violet staining; format: functional, organism-based; settings: 120 h
[11] = Antiviral activity against Vaccinia virus Lister Elstree infected in african green monkey Vero 76 cells assessed as reduction of virus-induced plaque formation after 3 days using crystal violet staining; format: functional, cell-based; settings: 72 h
[12] = system: Reovirus sp.; test: Antiviral activity against Reovirus type-1 3651 infected in hamster BHK21 cells assessed as inhibition of virus-induced cytopathogenicity after 3 to 4 days by MTT assay; format: functional, organism-based; settings: Reovirus sp., 3651, BHK-21; outline: as §1
[13] = Cytotoxicity against african green monkey Vero 76 cells after 48 to 96 hrs by crystal violet staining; format: cell-based; settings: chlorocebus sabaeus
Outline: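 Vero-76 cells were seeded at 4×10^5 cells/mL in D-MEM with L-glutamine, kanamycin and 10% FBS, then exposed to serial compound dilutions at 37 °C, 5% CO2 for 48–96 h. Viability was read by crystal violet staining. 50% cytotoxic concentration by linear regression relative to untreated controls; mean of three independent determinations.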

[14] = system: Human alphaherpesvirus 1; test: Antiviral activity against Human herpesvirus 1 strain KOS infected in african green monkey Vero 76 cells assessed as reduction of virus-induced plaque formation after 3 days using crystal violet staining; format: functional, organism-based; settings: Human alphaherpesvirus 1, KOS, 72 h

Structure (SMILES)	EC50 [1]	EC50 [2]	EC50 [3]	EC50 [4]	EC50 [5]	EC50 [6]	CC50 at 96 h [7]	CC50 [8]	CC50 [9]	EC50 [10]	EC50 [11]	EC50 [12]	CC50 [13]	EC50 [14]
O=[N+]([O-])c1ccc(-c2nc3cc4cccnc4cc3[nH]2)cc1	> 95 µM	> 100 µM	35 µM	> 95 µM	> 100 µM	20 µM	> 100 µM	90 µM	> 100 µM	> 95 µM	> 95 µM	67 µM	95 µM	–
O=[N+]([O-])c1ccc(-c2nc3cc4cccnc4cc3[nH]2)c2ccccc12	> 100 µM	> 6 µM	> 100 µM	> 100 µM	> 100 µM	> 18 µM	6 µM	18 µM	> 100 µM	> 100 µM	> 100 µM	50 µM	> 100 µM	–
c1cnc2cc3nccnc3cc2c1	> 100 µM	> 100 µM	> 100 µM	> 100 µM	> 100 µM	> 100 µM	> 100 µM	> 100 µM	> 100 µM	–	> 100 µM	–	> 100 µM	> 100 µM
C[C@@]1(O)[C@H](O)[C@@H](CO)O[C@H]1n1ccc(N)nc1=O	–	–	–	–	–	–	–	–	> 100 µM	–	–	16 µM	–	–
c1cnc2cc3[nH]nnc3cc2c1	> 100 µM	> 40 µM	> 100 µM	> 100 µM	> 100 µM	> 100 µM	40 µM	> 100 µM	> 100 µM	> 100 µM	> 100 µM	> 100 µM	> 100 µM	> 100 µM
[O-][n+]1n[nH]c2c(Cl)c3ncccc3cc21	> 100 µM	> 100 µM	86 µM	> 100 µM	> 100 µM	> 100 µM	> 100 µM	> 100 µM	> 100 µM	> 100 µM	> 100 µM	–	> 100 µM	> 100 µM
C[C@@]1(O)[C@H](O)[C@@H](CO)O[C@H]1n1cnc2c(=O)[nH]c(N)nc21 [2'-B-METHYL-GUANOSINE]	–	–	–	–	1.9 µM	1.1 µM	–	> 10 µM	> 10 µM	–	–	–	–	–
C#C[C@@]1(O)[C@H](O)[C@@H](CO)O[C@H]1n1ccc(N)nc1=O [2'-ETHYNYL-D-CYTIDINE]	–	–	27 µM	–	–	–	–	–	–	–	–	–	> 100 µM	–
O=c1cnn([C@@H]2O[C@H](CO)[C@@H](O)[C@H]2O)c(=O)[nH]1 [6-AZAURIDINE]	–	–	–	–	–	–	–	–	–	1.2 µM	–	–	≥ 12.5 µM	–
Nc1nc2c(ncn2COCCO)c(=O)[nH]1 [ACYCLOVIR]	–	–	–	–	–	–	–	–	–	–	–	–	> 100 µM	–
O=C1Nc2ccc(Cl)cc2[C@@](C#CC2CC2)(C(F)(F)F)O1 [EFAVIRENZ]	–	–	–	–	–	–	40 µM	–	–	–	–	–	–	–
COc1c(C)c2c(c(O)c1C/C=C(\C)CCC(=O)O)C(=O)OC2 [MYCOPHENOLIC ACID]	–	–	–	–	–	–	–	–	–	–	1.5 µM	–	≥ 12.5 µM	–
